For 10 molecules, zone of inhibition and MIC results are on record in ChEMBL document CHEMBL1165897, “Design, synthesis, characterization, and antibacterial activity of {5-chloro-2-[(3-substitutedphenyl-1,2,4-oxadiazol-5-yl)-methoxy]-phenyl}-(phenyl)-methanones” (2010).

A word on the MIC: it is the smallest concentration in the dilution series that meets the test's criterion for growth inhibition.

For experiment [1], the system named is Bacillus subtilis. As to the kind of experiment: Antibacterial activity against Bacillus subtilis NCIM 2063; ATCC 6633 at […] after 24 hrs by agar cup plate method. In kind it is functional, NCIM 2063; ATCC6633. The note with it: ATCC6633, 24 h, read-out: IZ. The essentials: (§1)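 Agar cup plate diffusion: test compounds at 100 µg/mL in 20% water in DMSO placed in bores cut in agar plates seeded with each organism, alongside standard drugs; incubated 37 °C for 24 h, then zone of inhibition around the bore measured. Values are the average of three experiments.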

Experiment [2] has as its system Staphylococcus aureus. As to the kind of experiment: Antibacterial activity against Staphylococcus aureus NCIM 2079; ATCC 6538P at […] after 24 hrs by agar cup plate method. In kind it is functional, NCIM 2079; ATCC6538P. The note with it: ATCC6538P, read-out: IZ. Further details: dose or concentration left out as unconfirmed.
The test system of experiment [3] is Escherichia coli. Put plainly: Antibacterial activity against Escherichia coli NCIM 2065; ATCC 8739 at […] after 24 hrs by agar cup plate method. In kind it is functional. Particulars: ATCC 8739, 24 h, read-out: IZ. The gist of the method: as §1
For experiment [4], the system named is Bacillus subtilis. Put plainly: Antibacterial activity against Bacillus subtilis NCIM 2063; ATCC 6633 after 24 hrs by microtitration method. In kind it is functional, NCIM 2063; ATCC6633. Particulars: ATCC6633, 24 h. The gist of the method:
(§2)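 Microtitration assay using the same isolates as the cup plate test; MIC taken as the lowest concentration of test sample or antibiotic giving no visible growth.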

The subject of experiment [5] is Staphylococcus aureus. Put plainly: Antibacterial activity against Staphylococcus aureus NCIM 2079; ATCC 6538P after 24 hrs by microtitration method. In kind it is functional. The note with it: ATCC6538P. The gist of the method:
as §2

Experiment [6] has as its system Escherichia coli. Put plainly: Antibacterial activity against Escherichia coli NCIM 2065; ATCC 8739 after 24 hrs by microtitration method. In kind it is functional. The note with it: ATCC 8739, 24 h. The gist of the method: as §2
The test system of experiment [7] is Klebsiella pneumoniae. As to the kind of experiment: Antibacterial activity against Klebsiella pneumoniae NCIM 2957; ATCC 11298 after 24 hrs by microtitration method. In kind it is functional. Particulars: ATCC 11298, 24 h. The gist of the method: as §2

Structures are written as SMILES. Converted amounts (≈) assume the structure as drawn.

Turning to `O=C(c1ccccc1)c1cc(Cl)ccc1OCc1nc(-c2ccc(F)c(Cl)c2)no1`, the zone of inhibition at 100000 µg/mL was 19 mm in experiment [1] and 16 mm in experiment [3]. Moreover, in experiment [2], the zone of inhibition was determined as 17 mm. In addition, the MIC is 29.8 µg/mL (≈ 67.2 µM) in experiment [4], 30.6 µg/mL (≈ 69 µM) in experiment [5], 30.8 µg/mL (≈ 69.5 µM) in experiment [6] and 39.6 µg/mL (≈ 89.3 µM) in experiment [7].
For the molecule `O=C(c1ccccc1)c1cc(Cl)ccc1OCc1nc(-c2ccc(I)cc2)no1`, the zone of inhibition at 100000 µg/mL in experiment [1] worked out at 16 mm; in experiment [3] it was 10 mm. The zone of inhibition in experiment [2] is 13 mm. For the same molecule, the MIC in experiment [4] was found to be 30.8 µg/mL (≈ 59.6 µM); in experiment [5] it was 41.6 µg/mL (≈ 80.5 µM); in experiment [6] it was 62.2 µg/mL (≈ 120 µM); in experiment [7], 46 µg/mL (≈ 89 µM).
Regarding `CC(C)c1ccc(-c2noc(COc3ccc(Cl)cc3C(=O)c3ccccc3)n2)cc1`, the zone of inhibition at 100000 µg/mL in experiment [1] is 14 mm; in experiment [3], 11 mm. For the same molecule, the zone of inhibition in experiment [2] stood at 15 mm. Also, the MIC in experiment [4] came out at 40.6 µg/mL (≈ 93.8 µM); in experiment [5], 39.6 µg/mL (≈ 91.5 µM); in experiment [6], 60.8 µg/mL (≈ 140 µM); in experiment [7] it was 62 µg/mL (≈ 143 µM).
As for `Cc1cc(-c2noc(COc3ccc(Cl)cc3C(=O)c3ccccc3)n2)ccc1F`, the figures for the zone of inhibition at 100000 µg/mL in experiment [1] and in experiment [3] were 17 mm and 20 mm, respectively. Besides, in experiment [2], the zone of inhibition was determined as 15 mm. Further, the MIC was 30.6 µg/mL (≈ 72.4 µM) in experiment [4], 40 µg/mL (≈ 94.6 µM) in experiment [5], 29.6 µg/mL (≈ 70 µM) in experiment [6] and 30 µg/mL (≈ 70.9 µM) in experiment [7].
Regarding `CC1(C)S[C@@H]2[C@H](NC(=O)[C@H](N)c3ccccc3)C(=O)N2[C@H]1C(=O)O` [AMPICILLIN], the zone of inhibition at 100000 µg/mL in experiment [1] came out at 32 mm; in experiment [3], 30 mm. Further, the zone of inhibition in experiment [2] was found to be 31 mm. For the same molecule, the MIC worked out at 3.28 µg/mL (≈ 9.39 µM) in experiment [4], 3.36 µg/mL (≈ 9.62 µM) in experiment [5], 3.88 µg/mL (≈ 11.1 µM) in experiment [6] and 4 µg/mL (≈ 11.4 µM) in experiment [7].
Consider `O=C(c1ccccc1)c1cc(Cl)ccc1OCc1nc(-c2ccccc2)no1`, for which the zone of inhibition at 100000 µg/mL in experiment [1] worked out at 14 mm; in experiment [3], 10 mm. Besides, the zone of inhibition in experiment [2] is 9 mm. In addition, the MIC in experiment [4] was 41 µg/mL (≈ 105 µM); in experiment [5] it was 68 µg/mL (≈ 174 µM); in experiment [6], 64.2 µg/mL (≈ 164 µM); in experiment [7] it was 62 µg/mL (≈ 159 µM).
As to `COc1cc(-c2noc(COc3ccc(Cl)cc3C(=O)c3ccccc3)n2)ccc1F`, the zone of inhibition at 100000 µg/mL in experiment [1] worked out at 19 mm; in experiment [3], 17 mm. For the same molecule, the zone of inhibition in experiment [2] stood at 18 mm. Further, the minimum inhibitory concentration (MIC) was found to be 29.8 µg/mL (≈ 67.9 µM) in experiment [4], 30 µg/mL (≈ 68.4 µM) in experiment [5], 30.6 µg/mL (≈ 69.7 µM) in experiment [6] and 30.8 µg/mL (≈ 70.2 µM) in experiment [7].
With `Cc1cc(F)c(-c2noc(COc3ccc(Cl)cc3C(=O)c3ccccc3)n2)cc1F`, the zone of inhibition at 100000 µg/mL in experiment [1] was found to be 27 mm; in experiment [3], 19 mm. Also, the zone of inhibition in experiment [2] was 25 mm. The minimum inhibitory concentration (MIC) in experiment [4] came out at 21.5 µg/mL (≈ 48.8 µM); in experiment [5], 22.4 µg/mL (≈ 50.8 µM); in experiment [6] it was 29.8 µg/mL (≈ 67.6 µM); in experiment [7], 30.6 µg/mL (≈ 69.4 µM).
As to `O=C(c1ccccc1)c1cc(Cl)ccc1OCc1nc(-c2ccc(F)cc2)no1`, the zone of inhibition at 100000 µg/mL in experiment [1] stood at 15 mm; in experiment [3], 16 mm. The zone of inhibition in experiment [2] came out at 14 mm. In addition, the MIC in experiment [4] was 39.6 µg/mL (≈ 96.9 µM); in experiment [5], 40.6 µg/mL (≈ 99.3 µM); in experiment [6], 30.8 µg/mL (≈ 75.3 µM); in experiment [7] it was 42 µg/mL (≈ 103 µM).
Turning to `CCOc1ccc(-c2noc(COc3ccc(Cl)cc3C(=O)c3ccccc3)n2)cc1`, the figures for the zone of inhibition at 100000 µg/mL in experiment [1] and in experiment [3] were 13 mm and 11 mm, respectively. Besides, in experiment [2], the zone of inhibition came to 19 mm. The MIC in experiment [4] is 42.2 µg/mL (≈ 97 µM); in experiment [5], 29.8 µg/mL (≈ 68.5 µM); in experiment [6], 59.4 µg/mL (≈ 137 µM); in experiment [7], 40 µg/mL (≈ 92 µM).
